target: T1, UniProt Q8VH20; conditions: stereoisomer not certain
T1 sequence (whole entry): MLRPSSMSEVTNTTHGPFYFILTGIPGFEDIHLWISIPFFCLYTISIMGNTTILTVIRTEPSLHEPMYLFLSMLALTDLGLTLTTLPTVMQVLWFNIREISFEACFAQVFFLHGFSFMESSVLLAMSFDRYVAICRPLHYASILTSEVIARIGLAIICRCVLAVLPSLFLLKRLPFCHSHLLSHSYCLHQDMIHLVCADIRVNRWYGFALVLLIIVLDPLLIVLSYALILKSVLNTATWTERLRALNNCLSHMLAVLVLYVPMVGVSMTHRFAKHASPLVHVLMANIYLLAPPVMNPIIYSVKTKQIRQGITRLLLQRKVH
In short: (§1)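 Assay methods differ from source to source, frequently being transient luciferase assays in mammalian cell lines. For each receptor–molecule pair, the label responsive (active) applies when the original authors judged the measured signal statistically different from baseline, and non-responsive (inactive) applies otherwise.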

Row | Structure (SMILES) | odorant receptor agonist call
1 | Cc1ccc(C(C)C)c(O)c1 | inactive
2 | COC(OC)c1ccccc1 | inactive
3 | COc1ccccc1 | inactive
4 | CCC=CCCCCC=O | active
5 | CSSSC | active
6 | C1CCOC1 | inactive
7 | CC(C)CCN | inactive
8 | CCN(CC)CC | inactive
9 | CC1CC=CCCCCCCCCCC(=O)C1 (centres undefined) | inactive
10 | CCC=CCCC=CC=O | inactive
11 | CC(=O)OC1(C)CCC23CC1C(C)(C)C2CCC3C (centres undefined) | active
12 | CNc1ccccc1C(=O)OC | inactive
13 | c1ccc2ncccc2c1 | inactive
14 | O=C(O)C1CCC1 | inactive
15 | CCCO | inactive
16 | CCCCCCCCOC=O | inactive
17 | C=CC(=O)CCCCC | inactive
18 | CC(=O)C1(C)CC2=C(CCCC2(C)C)CC1C (centres undefined) | inactive
19 | CCCCCC=CCCC=O | active
20 | CCCCCOC(=O)CCC | inactive
21 | C1CCOCC1 | inactive
22 | CC(=O)OCc1ccc2c(c1)OCO2 | inactive
23 | COc1cnccn1 | inactive
24 | CCOC(=O)C(C)CC (centres undefined) | inactive
25 | CC=C(C)C=O | inactive
26 | C=C(C)C1CCC(C)C(O)C1 (centres undefined) | inactive
27 | CCCCCC(C=O)=Cc1ccccc1 | inactive
28 | C=C(C)C1CC=C(C)CC1 (centres undefined) | inactive
29 | Cc1occc1SSc1ccoc1C | inactive
30 | Cc1ccc(C(C)C)cc1 | inactive

target: T2, UniProt Q8VH21; conditions: stereoisomer not certain
T2 sequence (whole entry): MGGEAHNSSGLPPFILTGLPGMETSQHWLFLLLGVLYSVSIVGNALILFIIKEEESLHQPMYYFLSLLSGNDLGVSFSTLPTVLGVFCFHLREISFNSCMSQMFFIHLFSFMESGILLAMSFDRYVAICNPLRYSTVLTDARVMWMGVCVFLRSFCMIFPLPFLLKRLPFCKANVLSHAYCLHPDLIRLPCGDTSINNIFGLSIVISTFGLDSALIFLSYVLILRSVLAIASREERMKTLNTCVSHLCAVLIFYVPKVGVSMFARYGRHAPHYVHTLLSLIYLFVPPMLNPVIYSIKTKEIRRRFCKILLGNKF
In short: as §1

Row | Structure (SMILES) | odorant receptor agonist call
31 | Cc1ccc(C(C)C)c(O)c1 | inactive
32 | COC(OC)c1ccccc1 | inactive
33 | COc1ccccc1 | inactive
34 | CCC=CCCCCC=O | inactive
35 | CSSSC | inactive
36 | C1CCOC1 | inactive
37 | CC(C)CCN | inactive
38 | CCN(CC)CC | inactive
39 | CC1CC=CCCCCCCCCCC(=O)C1 (centres undefined) | inactive
40 | CCC=CCCC=CC=O | inactive
41 | CC(=O)OC1(C)CCC23CC1C(C)(C)C2CCC3C (centres undefined) | inactive
42 | CNc1ccccc1C(=O)OC | inactive
43 | c1ccc2ncccc2c1 | inactive
44 | O=C(O)C1CCC1 | active
45 | CCCO | inactive
46 | CCCCCCCCOC=O | inactive
47 | C=CC(=O)CCCCC | inactive
48 | CC(=O)C1(C)CC2=C(CCCC2(C)C)CC1C (centres undefined) | inactive
49 | CCCCCC=CCCC=O | inactive
50 | CCCCCOC(=O)CCC | inactive
51 | C1CCOCC1 | inactive
52 | CC(=O)OCc1ccc2c(c1)OCO2 | inactive
53 | COc1cnccn1 | inactive
54 | CCOC(=O)C(C)CC (centres undefined) | inactive
55 | CC=C(C)C=O | active
56 | C=C(C)C1CCC(C)C(O)C1 (centres undefined) | inactive
57 | CCCCCC(C=O)=Cc1ccccc1 | inactive
58 | C=C(C)C1CC=C(C)CC1 (centres undefined) | inactive
59 | Cc1occc1SSc1ccoc1C | inactive
60 | Cc1ccc(C(C)C)cc1 | inactive

target: T3, UniProt Q920P1; conditions: stereoisomer not certain
T3 sequence (whole entry): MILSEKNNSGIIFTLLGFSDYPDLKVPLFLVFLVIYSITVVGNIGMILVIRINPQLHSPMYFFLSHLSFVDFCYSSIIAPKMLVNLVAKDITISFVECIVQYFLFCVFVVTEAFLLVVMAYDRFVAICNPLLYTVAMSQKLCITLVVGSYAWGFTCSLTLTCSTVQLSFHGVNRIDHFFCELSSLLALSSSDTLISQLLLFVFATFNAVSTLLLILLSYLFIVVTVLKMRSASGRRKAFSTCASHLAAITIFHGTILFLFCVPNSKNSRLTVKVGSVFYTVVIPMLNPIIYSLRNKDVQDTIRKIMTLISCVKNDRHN
In short: as §1

Row | Structure (SMILES) | odorant receptor agonist call
61 | CCc1ccc(O)c(OC)c1 | inactive
62 | CC(C=O)Cc1ccc(C(C)(C)C)cc1 (centres undefined) | inactive
63 | C=CCc1ccc(OCC)c(OC)c1 | inactive
64 | COc1cc(C=O)cc(OC)c1O | inactive

— the M2OR odorant receptor database
